Reference: ChEMBL document CHEMBL1177892, “Synthesis, anti-inflammatory and ulcerogenicity studies of some substituted pyrimido[1,6-a]azepine derivatives” (Eur J Med Chem, 2010)

Columns and labels:
Rattus norvegicus [1] = assay: Antiinflammatory activity in albino rat assessed as inhibition of carrageenan-induced paw oedema at […], ip administered 1 hr before carrageenan challenge measured after 3 hrs relative to control; type: functional; set-up: scale not given: the % may be the effect or the level left; settings: in the assay text read “relative to diclofenac sodium” for “relative to control”
Outline: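 Albino rats of both sexes (120–150 g) were pre-hydrated with 3 ml water/rat by gastric tube. Oedema was induced by s.c. sub-plantar injection of 1% carrageenan gel into the right hind paw. Right and left paw dorso-ventral thickness was read with dial calipers at 1, 2 and 3 h. Inhibition % = (1 − Lt/Lc) × 100, using mean paw-thickness increase of treated versus control rats.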

Rattus norvegicus [2] = assay: Toxicity in albino rat at 20 mg/kg assessed as ulcer index; settings: in vivo
Rattus norvegicus [3] = assay: Toxicity in albino rat at 20 mg/kg assessed as ulcerogenicity; settings: in vivo
Rattus norvegicus [4] = assay: Antiinflammatory activity in ip dosed albino rat assessed as inhibition of carrageenan-induced paw oedema administered 1 hr before carrageenan challenge measured after 3 hrs relative to control; type: functional, organism-based
Outline: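 Carrageenan paw-oedema model in albino rats of both sexes (120–150 g), water-loaded with 3 ml by gastric tube. […] was calculated from doses of […], with paw-thickness inhibition read 3 h after sub-plantar injection of 1% carrageenan. Inhibition % = (1 − Lt/Lc) × 100.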

SMILES	Activity (Rattus norvegicus [1]) [%]	UI (Rattus norvegicus [2])	Activity (Rattus norvegicus [3]) [%]	ED50 (Rattus norvegicus [4]) [µmol/kg]
N#CC1=C(NCN2CCCC2)N(c2ccccc2)C(=O)N2CCCCC(N3CCCC3)C12 (stereo not drawn)	40.29			
N#CC1=C(NCC(=O)N2CCCC2)N(c2ccccc2)C(=O)N2CCCCC(N3CCCC3)C12 (stereo not drawn)	63.93			
N#CC1=C(/N=C/Nc2ccc([N+](=O)[O-])cc2)N(c2ccccc2)C(=O)N2CCCCC(N3CCCC3)C12 (stereo not drawn)	97.71	4.8	3	
N#CC1=C(NCN2CCOCC2)N(c2ccccc2)C(=O)N2CCCCC(N3CCCC3)C12 (stereo not drawn)	50.68			
COC(=O)C(=O)NC1=C(C#N)C2C(N3CCCC3)CCCCN2C(=O)N1c1ccccc1 (stereo not drawn)	100.79	2.2	1	10.6
N#CC1=C(/N=C/c2ccccc2)N(c2ccccc2)C(=O)N2CCCCC(N3CCCC3)C12 (stereo not drawn)	95.9			
N#CC1=C(NC(=O)c2ccccc2O)N(c2ccccc2)C(=O)N2CCCCC(N3CCCC3)C12 (stereo not drawn)	74.65			
N#CC1=C(NCN2CCCCC2)N(c2ccccc2)C(=O)N2CCCCC(N3CCCC3)C12 (stereo not drawn)	48.05			
N#CC1=C(NCC(=O)N2CCCCC2)N(c2ccccc2)C(=O)N2CCCCC(N3CCCC3)C12 (stereo not drawn)	61.07			
N#CC1=C(NCC(=O)N2CCOCC2)N(c2ccccc2)C(=O)N2CCCCC(N3CCCC3)C12 (stereo not drawn)	83.9			
N#CC1=C(N)N(c2ccccc2)C(=O)N2CCCCC(N3CCCC3)C12 (stereo not drawn)	102.85			6.61
COc1ccc(N/C=N/C2=C(C#N)C3C(N4CCCC4)CCCCN3C(=O)N2c2ccccc2)cc1 (stereo not drawn)	57.3			
N#Cc1c2n(c(=O)n(-c3ccccc3)c1=N)CCCCC2N1CCCC1 (stereo not drawn)	106.62			8.5
N#CC1=C(NC(=O)Cc2ccccc2Nc2c(Cl)cccc2Cl)N(c2ccccc2)C(=O)N2CCCCC(N3CCCC3)C12 (stereo not drawn)	76.71			
N#CC1=C(/N=C/Nc2ccccc2)N(c2ccccc2)C(=O)N2CCCCC(N3CCCC3)C12 (stereo not drawn)	90.52			
CCOC(=O)C(=O)NC1=C(C#N)C2C(N3CCCC3)CCCCN2C(=O)N1c1ccccc1 (stereo not drawn)	104.45	2.5	1	9.13
COc1ccc(/C=N/C2=C(C#N)C3C(N4CCCC4)CCCCN3C(=O)N2c2ccccc2)cc1 (stereo not drawn)	85.91			
N#CC1=C(NCC(=O)O)N(c2ccccc2)C(=O)N2CCCCC(N3CCCC3)C12 (stereo not drawn)	101.82	5.4	4	10.3
N#CC1=C(/N=C/c2ccc([N+](=O)[O-])cc2)N(c2ccccc2)C(=O)N2CCCCC(N3CCCC3)C12 (stereo not drawn)	104.68	3.6	2	7.14
O=C([O-])Cc1ccccc1Nc1c(Cl)cccc1Cl.[Na+] [DICLOFENAC SODIUM]		9	6	7.26
